# Experimental data published in ChEMBL document CHEMBL1144657, “Discovery of heterobicyclic templates for novel metabotropic glutamate receptor subtype 5 antagonists” (Bioorg Med Chem Lett, 2007).
# Activity calls are given as the source filed them. The calls are words filed in the database; no cut-off is given here.
# Molecular target: Metabotropic glutamate receptor 5 (Rattus norvegicus) (UniProt P31424)
# Test: Displacement of [3H]MPEP from mGluR5 in rat brain membrane at 10 uM
# Type: cell membranes
# Outline: (§1)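 Binding was measured by the NIMH Psychoactive Drug Screening Program in rat brain membranes, with [3H]MPEP as the mGluR5 radioligand. Single-concentration screens are reported as percent inhibition of [3H]MPEP binding at 10 μM, and some compounds were also tested at 100 μM. For selected compounds, IC50 was determined using a previously published protocol.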
# Chain of Metabotropic glutamate receptor 5 (Rattus norvegicus) (P31424 21-1203 limits assumed): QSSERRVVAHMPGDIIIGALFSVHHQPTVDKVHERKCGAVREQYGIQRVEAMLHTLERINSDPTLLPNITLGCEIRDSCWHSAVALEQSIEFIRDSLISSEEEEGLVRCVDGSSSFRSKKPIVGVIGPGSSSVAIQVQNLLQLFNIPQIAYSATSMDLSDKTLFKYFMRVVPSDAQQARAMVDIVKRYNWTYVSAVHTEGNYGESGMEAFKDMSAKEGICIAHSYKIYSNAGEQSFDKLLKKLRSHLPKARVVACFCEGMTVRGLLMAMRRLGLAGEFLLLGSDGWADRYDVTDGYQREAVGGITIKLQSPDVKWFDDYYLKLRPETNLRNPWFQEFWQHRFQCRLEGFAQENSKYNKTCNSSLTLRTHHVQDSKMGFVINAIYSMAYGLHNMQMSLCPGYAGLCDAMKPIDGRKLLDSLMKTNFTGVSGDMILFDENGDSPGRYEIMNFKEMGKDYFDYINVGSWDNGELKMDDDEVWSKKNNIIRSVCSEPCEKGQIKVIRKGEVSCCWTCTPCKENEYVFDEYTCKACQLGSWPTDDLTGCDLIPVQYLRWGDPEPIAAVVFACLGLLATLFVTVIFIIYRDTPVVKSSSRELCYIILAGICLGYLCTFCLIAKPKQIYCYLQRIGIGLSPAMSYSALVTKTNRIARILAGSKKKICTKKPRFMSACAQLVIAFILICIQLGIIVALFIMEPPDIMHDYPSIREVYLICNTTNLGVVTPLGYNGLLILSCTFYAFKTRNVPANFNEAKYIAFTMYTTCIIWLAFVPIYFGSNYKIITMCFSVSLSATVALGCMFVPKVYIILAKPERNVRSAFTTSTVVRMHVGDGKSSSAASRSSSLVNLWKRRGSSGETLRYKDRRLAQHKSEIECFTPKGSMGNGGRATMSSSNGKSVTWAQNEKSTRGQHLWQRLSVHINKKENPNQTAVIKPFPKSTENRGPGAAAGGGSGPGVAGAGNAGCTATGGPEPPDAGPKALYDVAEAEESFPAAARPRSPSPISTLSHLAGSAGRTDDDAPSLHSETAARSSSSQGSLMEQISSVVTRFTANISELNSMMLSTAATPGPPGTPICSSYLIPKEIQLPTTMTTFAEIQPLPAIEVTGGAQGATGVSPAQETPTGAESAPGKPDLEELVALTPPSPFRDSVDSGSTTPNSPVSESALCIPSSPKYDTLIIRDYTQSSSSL
row,SMILES,Activity [%]
1,Cc1ccc2nc(-c3ccccc3)n(C)c2n1,< 1
2,Cc1ccc2sc(-c3ccccc3)nc2n1,16
3,Cc1nc2cc(-c3ncccn3)ccc2s1,29
4,Cc1ccc2ccc(-c3ccccc3)cc2n1,50
5,Cc1ccc2ccc(-c3ccccn3)cc2n1,28
6,Cc1ccc2ccc(-c3cccs3)cc2n1,< 1
7,Cc1nc2nc(-c3ccccc3)sc2cc1-c1ccc(F)cc1,3
8,Cc1ccc(-c2ccc3ccc(C)nc3c2)nc1,9
9,COc1cc2sc(-c3ccccc3)nc2nc1C,< 1
10,Cc1nc2nc(-c3ccccc3)sc2cc1-c1cccc(C#N)c1,13
11,COc1ccnc(-c2ccc3sc(C)nc3c2)n1,39
12,Cc1nc2nc(-c3ccccc3)sc2cc1-c1cccc(Cl)c1,1
13,Cc1ccc2ccc(-c3ncc(F)cn3)cc2n1,> 1
14,Cc1cccc(-c2ccc3sc(C)nc3c2)n1,17
15,Cc1ccc2nc(-c3ccccc3)n(CC3CC3)c2n1,< 1
16,Cc1nc2nc(-c3ccccc3)sc2cc1Br,1

# Molecular target: Metabotropic glutamate receptor 5 (Rattus norvegicus) (UniProt P31424)
# Test: Displacement of [3H]MPEP from mGluR5 in rat brain membrane at 100 uM
# Type: cell membranes
# Outline: as §1
row,SMILES,Activity
1,Cc1nc2cc(-c3ccccc3)ccc2s1,inactive
2,Cc1nc2cc(-c3ccc(F)cc3)ccc2s1,inactive

# Molecular target: Metabotropic glutamate receptor 5 (Rattus norvegicus, UniProt P31424)
# Test: Displacement of [3H]MPEP from mGluR5 in rat brain membrane
# Type: cell membranes
# Chain of Metabotropic glutamate receptor 5 (P31424 whole entry): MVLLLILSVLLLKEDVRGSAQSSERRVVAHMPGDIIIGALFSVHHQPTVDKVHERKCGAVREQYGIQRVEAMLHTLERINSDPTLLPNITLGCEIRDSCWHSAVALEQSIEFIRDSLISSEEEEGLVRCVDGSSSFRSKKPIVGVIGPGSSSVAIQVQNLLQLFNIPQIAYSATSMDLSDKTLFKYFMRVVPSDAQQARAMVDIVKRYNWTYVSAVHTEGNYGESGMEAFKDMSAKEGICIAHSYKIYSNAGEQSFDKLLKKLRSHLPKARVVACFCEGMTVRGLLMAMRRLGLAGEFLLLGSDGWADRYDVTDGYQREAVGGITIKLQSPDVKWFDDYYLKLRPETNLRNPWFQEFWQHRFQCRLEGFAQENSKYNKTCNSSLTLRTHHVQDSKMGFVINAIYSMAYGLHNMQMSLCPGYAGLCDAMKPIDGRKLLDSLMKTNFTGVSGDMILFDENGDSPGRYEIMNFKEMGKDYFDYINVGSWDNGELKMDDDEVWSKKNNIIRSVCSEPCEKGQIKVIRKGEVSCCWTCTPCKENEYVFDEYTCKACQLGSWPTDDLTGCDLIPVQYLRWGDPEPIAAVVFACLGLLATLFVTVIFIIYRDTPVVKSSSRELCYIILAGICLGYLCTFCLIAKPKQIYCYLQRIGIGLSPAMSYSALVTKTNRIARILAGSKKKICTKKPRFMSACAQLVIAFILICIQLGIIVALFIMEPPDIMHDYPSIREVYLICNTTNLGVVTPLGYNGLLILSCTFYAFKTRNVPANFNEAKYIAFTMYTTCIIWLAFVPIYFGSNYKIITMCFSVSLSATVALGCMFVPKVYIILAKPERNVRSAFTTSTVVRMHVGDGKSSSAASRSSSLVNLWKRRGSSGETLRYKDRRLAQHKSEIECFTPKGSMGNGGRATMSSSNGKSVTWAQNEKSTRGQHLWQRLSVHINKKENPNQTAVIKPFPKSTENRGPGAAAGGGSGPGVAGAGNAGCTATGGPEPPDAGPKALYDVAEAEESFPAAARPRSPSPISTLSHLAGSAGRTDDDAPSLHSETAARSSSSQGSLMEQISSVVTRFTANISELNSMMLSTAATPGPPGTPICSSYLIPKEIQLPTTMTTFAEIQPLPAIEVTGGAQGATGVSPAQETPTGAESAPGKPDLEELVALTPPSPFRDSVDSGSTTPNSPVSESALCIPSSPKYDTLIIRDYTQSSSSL
SMILES,IC50 [µM],Ki [µM]
COc1cccc(-c2ccc3sc(C)nc3c2)c1,43.1,
Cc1ccc2ccc(-c3cnccn3)cc2n1,,> 60
Cc1cc(C)nc(-c2ccc3ccc(C)nc3c2)n1,,2.09
Cc1ccc2c(n1)nc(-c1ccccc1)n2Cc1ccccc1,,> 10
Cc1nc2cc(-c3cccc(Cl)c3)ccc2s1,43.4,
Cc1nc2nc(-c3ccccc3)sc2cc1-c1ccccc1,33.5,
COc1ccnc(-c2ccc3ccc(C)nc3c2)n1,,1.55
Cc1ccc2nc(-c3ccccc3)n(Cc3ccccc3)c2n1,,> 10
Cc1ccc2ccc(-c3ncccn3)cc2n1,,> 20
Cc1ccc2[nH]c(-c3ccccc3)nc2n1,,> 10
Cc1nc2cc(-c3cccc(C#N)c3)ccc2s1,,2.1
COc1cc(OC)nc(-c2ccc3ccc(C)nc3c2)n1,,5.43
Cc1ccc2ccc(-c3cccc(C#N)c3)cc2n1,,0.11
Cc1nc2nc(-c3ccccc3)sc2cc1-c1cccs1,,> 10
